Measurements published in publication PMC3946497 (Molecular pharmaceutics, 2013).

Assays:
Assay type in all cases: in vivo, mouse
[1] = system: athymic nude mice bearing U87MG human glioma xenografts; experiment: Biodistribution in athymic nude mice bearing U87MG glioma xenografts; conditions: average ± SD; for Brain uptake / Eyes uptake / Heart uptake / Intestine uptake / Kidney uptake / Liver uptake / Lungs uptake / Muscle uptake / Spleen uptake / Blood uptake / Tumor uptake: tail vein ~0.1 MBq; for Blood uptake: γ-counting; for Tumor uptake: U87MG glioma xenograft
Outline: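 Tumour model: female athymic nu/nu mice, 4–5 weeks old, inoculated s.c. in the shoulder flank with 5 × 10^6 U87MG cells and used 4 weeks later (tumours 0.1–0.5 g; mice 20–25 g). Dosing: ~0.1 MBq radiotracer (~2 ng conjugate) in filtered saline. Groups of 5–8 killed at 5, 30, 60 and 120 min by pentobarbital overdose. Blood and organs washed, blotted, weighed and γ-counted as %ID/g.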

[2] = system: athymic nude mice bearing U87MG human glioma xenografts; experiment: SPECT/CT imaging with SPECT quantification of tumor uptake; conditions: U87MG glioma xenograft; ~37 MBq via tail vein; imaging at 60 min p.i.
Outline: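 Imaging dose: ~37 MBq radiotracer (~0.8 µg conjugate) in 0.1 mL saline i.v.; mice imaged under isoflurane. SPECT: multi-pinhole collimator (0.6 mm), 75 projections per 30-min frame, 2 frames. CT: 45 kV, 500 µA, 2° intervals. Tumour ROIs drawn on CT; counts converted to activity via a standard curve from sources of known activity scanned the same way; expressed as %ID/cm3.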

[3] = system: athymic nude mice bearing U87MG glioma xenografts; conditions: 60 min p.i.
[4] = system: athymic nude mice without tumors; experiment: Metabolism study; conditions: ~10 MBq via tail vein, n = 3, radio-HPLC
Outline: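 Tumour-free athymic nude mice (n = 3), ~10 MBq radiotracer i.v. Urine (manual void): mixed 1:1 with 50% acetonitrile, spun at 8,000 rpm, supernatant 0.20 µm-filtered. Feces: homogenised, suspended in 20% acetonitrile, vortexed ~5 min, spun, filtered. Filtrates analysed by C18 HPLC at 2.5 mL/min on a 0.05% TFA water/acetonitrile gradient (10% to 30% B over 20 min).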

[5] = co-injection of excess RGD2 (350 µg/mouse or 14 mg/kg), n = 6

With “[^99mTc(HYNIC-Galacto-RGD2)(tricine)(TPPTS)] (bicyclic or more) [^99mTc-Galacto-RGD2]” the Tumor/Blood ratio ([1]; 5 min p.i., n = 5) was 9.43 ± 1.19, the Tumor/Kidney ratio ([1]; 5 min p.i., n = 5) was 0.52 ± 0.14 and the Tumor/Liver ratio ([1]; 5 min p.i., n = 5) was 2.66 ± 0.51. It also gave a Tumor/Lung ratio ([1]; 5 min p.i., n = 5) of 1.90 ± 0.21, a Tumor/Muscle ratio ([1]; 5 min p.i., n = 5) of 3.98 ± 0.75 and a Brain uptake ([1]; 5 min p.i., n = 5) of 0.41 ± 0.10 %ID/g. It also gave an Eyes uptake ([1]; 5 min p.i., n = 5) of 1.54 ± 0.49 %ID/g, a Heart uptake ([1]; 5 min p.i., n = 5) of 2.36 ± 0.29 %ID/g and an Intestine uptake ([1]; 5 min p.i., n = 5) of 3.78 ± 0.52 %ID/g. It also gave a Kidney uptake ([1]; 5 min p.i., n = 5) of 18.75 ± 2.79 %ID/g, a Liver uptake ([1]; 5 min p.i., n = 5) of 4.00 ±1.10 %ID/g and a Lungs uptake ([1]; 5 min p.i., n = 5) of 5.41 ± 0.58 %ID/g. The Muscle uptake ([1]; 5 min p.i., n = 5) was 2.73 ± 0.89 %ID/g, the Spleen uptake ([1]; 5 min p.i., n = 5) was 2.97 ± 0.43 %ID/g and the Blood uptake ([1]; 5 min p.i., n = 5) was 1.10 ± 0.16 %ID/g. For the same substance, the Tumor/Blood ratio ([1]; 30 min p.i., n = 5) was 9.65 ± 2.03, the Tumor/Kidney ratio ([1]; 30 min p.i., n = 5) was 0.61 ±0.12 and the Tumor/Liver ratio ([1]; 30 min p.i., n = 5) was 3.25 ± 0.85. It also gave a Tumor/Lung ratio ([1]; 30 min p.i., n = 5) of 2.19 ± 0.75, a Tumor/Muscle ratio ([1]; 30 min p.i., n = 5) of 7.97 ± 2.53 and a Brain uptake ([1]; 30 min p.i., n = 5) of 0.22 ± 0.06 %ID/g. The Eyes uptake ([1]; 30 min p.i., n = 5) was 1.20 ± 0.50 %ID/g, the Heart uptake ([1]; 30 min p.i., n = 5) was 1.65 ± 1.10 %ID/g and the Intestine uptake ([1]; 30 min p.i., n = 5) was 4.24 ± 1.54 %ID/g. It also gave a Kidney uptake ([1]; 30 min p.i., n = 5) of 13.13 ± 4.75 %ID/g, a Liver uptake ([1]; 30 min p.i., n = 5) of 2.82 ± 1.25 %ID/g and a Lungs uptake ([1]; 30 min p.i., n = 5) of 4.24 ± 1.71 %ID/g. It also gave a Muscle uptake ([1]; 30 min p.i., n = 5) of 1.10 ± 0.25 %ID/g, a Spleen uptake ([1]; 30 min p.i., n = 5) of 2.53 ± 0.85 %ID/g and a Blood uptake ([1]; 30 min p.i., n = 5) of 0.92 ± 0.33 %ID/g. The Tumor/Blood ratio ([1]; 60 min p.i., n = 8) was 15.94 ± 8.85, the Tumor/Kidney ratio ([1]; 60 min p.i., n = 8) was 0.79 ±0.40 and the Tumor/Liver ratio ([1]; 60 min p.i., n = 8) was 3.05 ± 1.69. The Tumor/Lung ratio ([1]; 60 min p.i., n = 8) was 2.73 ± 1.33, the Tumor/Muscle ratio ([1]; 60 min p.i., n = 8) was 9.40 ± 5.11 and the Brain uptake ([1]; 60 min p.i., n = 8) was 0.35 ± 0.28 %ID/g. The Eyes uptake ([1]; 60 min p.i., n = 8) was 0.81 ± 0.39 %ID/g, the Heart uptake ([1]; 60 min p.i., n = 8) was 1.27 ± 0.61 %ID/g and the Intestine uptake ([1]; 60 min p.i., n = 8) was 5.45 ± 1.47 %ID/g. It also gave a Kidney uptake ([1]; 60 min p.i., n = 8) of 11.70 ± 4.06 %ID/g, a Liver uptake ([1]; 60 min p.i., n = 8) of 3.07 ± 2.14 %ID/g and a Lungs uptake ([1]; 60 min p.i., n = 8) of 2.93 ± 0.94 %ID/g. For the same substance, the Muscle uptake ([1]; 60 min p.i., n = 8) was 0.88 ± 0.34 %ID/g, the Spleen uptake ([1]; 60 min p.i., n = 8) was 1.99 ± 0.71 %ID/g and the Blood uptake ([1]; 60 min p.i., n = 8) was 0.56 ± 0.25 %ID/g. The Tumor/Blood ratio ([1]; 120 min p.i., n = 8) was 26.48 ± 8.71, the Tumor/Kidney ratio ([1]; 120 min p.i., n = 8) was 0.89 ±0.48 and the Tumor/Liver ratio ([1]; 120 min p.i., n = 8) was 4.03 ± 2.04. For the same substance, the Tumor/Lung ratio ([1]; 120 min p.i., n = 8) was 4.38 ± 1.34, the Tumor/Muscle ratio ([1]; 120 min p.i., n = 8) was 12.91 ± 4.95 and the Brain uptake ([1]; 120 min p.i., n = 8) was 0.14 ± 0.12 %ID/g. For the same substance, the Eyes uptake ([1]; 120 min p.i., n = 8) was 0.52 ± 0.15 %ID/g, the Heart uptake ([1]; 120 min p.i., n = 8) was 0.56 ± 0.08 %ID/g and the Intestine uptake ([1]; 120 min p.i., n = 8) was 3.37 ± 1.32 %ID/g. The Kidney uptake ([1]; 120 min p.i., n = 8) was 6.04 ± 1.92 %ID/g, the Liver uptake ([1]; 120 min p.i., n = 8) was 1.54 ±0.43 %ID/g and the Lungs uptake ([1]; 120 min p.i., n = 8) was 1.31 ± 0.23 %ID/g. It also gave a Muscle uptake ([1]; 120 min p.i., n = 8) of 0.47 ± 0.12 %ID/g, a Spleen uptake ([1]; 120 min p.i., n = 8) of 1.46 ± 0.26 %ID/g and a Blood uptake ([1]; 120 min p.i., n = 8) of 0.22 ± 0.03 %ID/g. The Tumor uptake ([1]; 5 min p.i., n = 5) was 10.30 ± 1.67 %ID/g, the Tumor uptake ([1]; 30 min p.i., n = 5) was 8.37 ± 2.13 %ID/g and the Tumor uptake ([1]; 60 min p.i., n = 8) was 6.86 ± 1.33 %ID/g. The Tumor uptake ([1]; 120 min p.i., n = 8) was 5.61 ± 1.52 %ID/g, the “Tumor uptake on the basis of SPECT quantification” value [2] was ~ 8.5 %ID/cm^3 and the “Intestine uptake in the presence of RGD2” value [3, 5] was 1.82 ± 0.86 %ID/g. The “Lungs uptake in the presence of RGD2” value [3, 5] was 1.52 ± 0.27 %ID/g, the “Spleen uptake in the presence of RGD2” value [3, 5] was 0.65 ± 0.07 %ID/g and the “Tumor uptake with RGD2” value ([3]; co-injection of excess RGD2 (350 µg/mouse or 14 mg/kg), n = 6, average ± SD) was 1.48 ± 0.42 %ID/g. For the same substance, the “Reduction of liver uptake by co-injected excess RGD2” value ([3]; of its origin value) was 50%, the “Reduction of lung uptake by co-injected excess RGD2” value ([3]; of its origin value) was 50% and the “Remained intact in the feces” value ([4]; feces at 2 h p.i.) was “More than 90%”. The “Metabolites in the urine” value ([4]; urine at 30 min and 120 min p.i.) was “no metabolites detected”.
